In ChEMBL document CHEMBL3045526, “Tailoring the structure of aminobisphosphonates to target plant P5C reductase” (J Agric Food Chem, 2008):

Molecular target: T1, Pyrroline-5-carboxylate reductase (Arabidopsis thaliana, UniProt P54904)
T1 sequence (P54904 whole entry): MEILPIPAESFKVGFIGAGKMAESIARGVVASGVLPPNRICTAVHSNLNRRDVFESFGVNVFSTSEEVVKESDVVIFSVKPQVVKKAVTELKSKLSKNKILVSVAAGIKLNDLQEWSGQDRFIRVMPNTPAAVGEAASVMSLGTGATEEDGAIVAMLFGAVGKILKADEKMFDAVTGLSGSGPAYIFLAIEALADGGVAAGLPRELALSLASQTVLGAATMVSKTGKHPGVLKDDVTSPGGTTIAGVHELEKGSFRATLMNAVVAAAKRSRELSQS
Assay: Inhibition of Arabidopsis thaliana P5C assessed as reduction in NADH oxidation incubated at 35 degC up to 10 min
Outline: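 P5C reductase partially purified from stationary-phase A. thaliana cultured cells. Forward reaction run in 100 mM Tris-HCl pH 8.0, 0.1 mM MgCl2, 2 mM DL-P5C, 0.25 mM NADH, with 0.15–0.20 nkat enzyme. A340 followed at 35 °C for up to 10 min against P5C-free blanks. Inhibitor final 5 µM–5 mM (pH 7.5–8.0), triplicate. IC50 by linear regression of % activity vs log concentration.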

Structure (SMILES) | IC50
O=P(O)(O)C(Nc1ccc(Cl)c(Cl)c1)P(=O)(O)O [3,4-DICHLOROPHENYLAMINOMETHYLENEBISPHOSPHONIC ACID] | 0.268 mM
O=P(O)(O)C(O)c1cccc(Cl)c1Cl (racemic) [(2,3-DICHLOROPHENYL)(HYDROXY)METHYLPHOSPHONIC ACID] | 4.9 mM
O=P(O)(O)C(O)c1ccc(Cl)cc1 (racemic) [(4-CHLOROPHENYL)(HYDROXY)METHYLPHOSPHONIC ACID] | 45.5 mM
NC(c1ccc(Cl)cc1Cl)P(=O)(O)O (racemic) [AMINO(2,4-DICHLOROPHENYL)METHYLPHOSPHONIC ACID] | 8.2 mM
COc1cccc(C(N)P(=O)(O)O)c1OC (racemic) [AMINO(2,3-DIMETHOXYPHENYL)METHYLPHOSPHONIC ACID] | 16 mM
O=P(O)(O)C(O)c1ccccc1Cl (racemic) [(2-CHLOROPHENYL)(HYDROXY)METHYLPHOSPHONIC ACID] | 7.1 mM
NC(c1ccccc1Br)P(=O)(O)O (racemic) [AMINO(2-BROMOPHENYL)METHYLPHOSPHONIC ACID] | 63 mM
O=P(O)(O)C(Nc1cc(Cl)ccc1Cl)P(=O)(O)O [2,5-DICHLOROPHENYLAMINOMETHYLENEBISPHOSPHONIC ACID] | 0.73 mM
O=P(O)(O)C(Nc1c(Cl)cccc1Cl)P(=O)(O)O [2,6-DICHLOROPHENYLAMINOMETHYLENEBISPHOSPHONIC ACID] | 0.112 mM
O=P(O)(O)C(O)c1ccc(Cl)cc1Cl (racemic) [(2,4-DICHLOROPHENYL)(HYDROXY)METHYLPHOSPHONIC ACID] | 5.8 mM
O=P(O)(O)C(O)c1cccc(Cl)c1 (racemic) [(3-CHLOROPHENYL)(HYDROXY)METHYLPHOSPHONIC ACID] | 5.1 mM
NC(c1cccc(Cl)c1)P(=O)(O)O (racemic) [AMINO(3-CHLOROPHENYL)METHYLPHOSPHONIC ACID] | 35.6 mM
O=P(O)(O)C(Nc1ccc(Cl)cc1)P(=O)(O)O [(4-CHLOROPHENYLAMINO)METHYLENEDIPHOSPHONIC ACID] | 0.86 mM
O=P(O)(O)C(Nc1cc(Cl)cc(Cl)c1)P(=O)(O)O [(3,5-DICHLOROPHENYLAMINO)METHYLENEDIPHOSPHONIC ACID] | 0.077 mM
O=P(O)(O)C(O)c1ccc(Cl)c(Cl)c1 (racemic) [(3,4-DICHLOROPHENYL)(HYDROXY)METHYLPHOSPHONIC ACID] | 1.4 mM
O=P(O)(O)C(Nc1cccc(Cl)c1Cl)P(=O)(O)O [2,3-DICHLOROPHENYLAMINOMETHYLENEBISPHOSPHONIC ACID] | 0.102 mM
NC(c1ccccc1Cl)P(=O)(O)O (racemic) [AMINO(2-CHLOROPHENYL)METHYLPHOSPHONIC ACID] | 10.6 mM
NC(c1ccccc1F)P(=O)(O)O (racemic) [AMINO(2-FLUOROPHENYL)METHYLPHOSPHONIC ACID] | 6.6 mM
NC(c1cccc(Cl)c1Cl)P(=O)(O)O (racemic) [AMINO(2,3-DICHLOROPHENYL)METHYLPHOSPHONIC ACID] | 4.6 mM
O=P(O)(O)C(Nc1ccc(Cl)cc1Cl)P(=O)(O)O [2,4-DICHLOROPHENYLAMINOMETHYLENEBISPHOSPHONIC ACID] | 0.5 mM
O=P(O)(O)C(O)c1c(Cl)cccc1Cl (racemic) [(2,6-DICHLOROPHENYL)(HYDROXY)METHYLPHOSPHONIC ACID] | 8.1 mM
